For series [1], the system named is Rattus norvegicus. The series can be described thus: Increase in uterine weight in po dosed ovariectomized rat osteopenia model administered daily measured after 2 weeks. In kind it is functional, organism-based.
Series [2] addresses T1, Estrogen receptor (Homo sapiens, UniProt P03372).
T1 sequence (P03372 whole entry): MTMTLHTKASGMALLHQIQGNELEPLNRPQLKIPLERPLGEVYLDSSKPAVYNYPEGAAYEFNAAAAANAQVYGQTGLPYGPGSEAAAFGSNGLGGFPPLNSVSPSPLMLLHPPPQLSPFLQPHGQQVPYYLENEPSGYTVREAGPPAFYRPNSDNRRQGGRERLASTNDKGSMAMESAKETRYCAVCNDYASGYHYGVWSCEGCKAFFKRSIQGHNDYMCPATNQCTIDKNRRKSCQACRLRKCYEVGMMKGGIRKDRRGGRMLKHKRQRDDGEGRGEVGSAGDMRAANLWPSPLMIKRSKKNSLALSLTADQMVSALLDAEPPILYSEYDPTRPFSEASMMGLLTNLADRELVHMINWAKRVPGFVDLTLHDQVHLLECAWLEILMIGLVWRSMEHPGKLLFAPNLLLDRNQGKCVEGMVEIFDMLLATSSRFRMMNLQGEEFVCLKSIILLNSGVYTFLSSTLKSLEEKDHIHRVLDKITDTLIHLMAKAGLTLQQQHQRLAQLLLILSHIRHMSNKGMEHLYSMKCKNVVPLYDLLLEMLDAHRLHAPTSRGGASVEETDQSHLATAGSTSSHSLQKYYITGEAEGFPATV
The series can be described thus: Displacement of radiolabeled estrogen from estrogen receptor alpha by scintillation counting.

For series [3], the species on record is Rattus norvegicus. The experiment in a line: animal or person. It is filed as functional. The note with it: Uterus, 72 h, route oral.
For series [4], the system named is Rattus norvegicus. The experiment in a line: Increase in vaginal secretion in ovariectomized rat at 0.1 to 1 mg/kg, po administered daily measured after 2 weeks by cytology analysis. In kind it is functional, organism-based. The method in brief:
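Ovariectomized adult female rats dosed daily by oral gavage (0.5% Methocel suspension) for 2 or 6 weeks from 24 h after surgery. Vaginal fluid collected with a cotton swab and its absolute weight determined per animal.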

Series [5] has as its system Rattus norvegicus. The series can be described thus: Metabolite Cmax in rats after 10 mg/kg JNJ-1968990 oral dose. More on the design: dose 10 mg/kg, route oral. The settings on record: in vivo. In kind it is ADME, organism-based. The method in brief:
(§1)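 Single-dose rat pharmacokinetics. IV dosing at 1-3 mg/kg as a solution in 10% β-cyclodextrin; oral gavage at 10 mg/kg as a uniform suspension in 0.5% methylcellulose. Blood (0.5 mL) collected into heparinized tubes by orbital sinus puncture after dosing. Plasma extracted into acetonitrile with an internal standard and analysed by LC-MS-MS against standards to obtain PK parameters.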

In series [6] the test system is Rattus norvegicus. The experiment in a line: Metabolic stability in rat assessed as 2-Methoxy-5R-(-)-[4-(2-piperidin-1-ylethoxy)-phenyl]-11,12-dihydro-5H-6,13-dioxabenzo[3,4]cyclohepta[1,2-a]-naphthalen-8-ol Tmax at 2 mg/kg, iv administered as single dose by LC-MS/MS analysis. In kind it is ADME, organism-based. More on the design: dose 2 mg/kg, route intravenous. The note with it: in vivo. The method in brief:
as §1

The subject of series [7] is Rattus norvegicus. The series can be described thus: Decrease in bone resorption in ovariectomized rat assessed as decrease in urine deoxypyridinoline level at 0.1 to 1 mg/kg, po administered daily measured after 2 weeks. It is filed as functional, organism-based. In a few lines: (§2)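 Adult (>6 months) female rats, housed singly on a casein-based diet, ovariectomized under sterile conditions and anesthesia; 6-14 per group. From 24 h after surgery, daily oral gavage of an aqueous suspension in 0.5% Methocel for 2 or 6 weeks. […] Urine deoxypyridinoline measured as bone-resorption marker.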

The test system of series [8] is Rattus norvegicus. The series can be described thus: Increase in vaginal fluidity in ovariectomized rat at 1.4 mg/kg, po administered daily measured after 6 weeks by cytology analysis. In kind it is functional, organism-based. More on the design: dose 1.4 mg/kg.
Another series concerns the target Estrogen receptor beta (Homo sapiens, UniProt Q92731). The series can be described thus: Inhibition of fluormone ES2 binding to estrogen receptor beta after 1 hr by fluorescence polarization assay. For orientation: Fluorescence polarisation rises when a labelled molecule tumbles more slowly, as on binding a larger partner.
The test system of series [9] is Rattus norvegicus. The series can be described thus: Estrogenic activity in ovariectomized rat assessed as minor increase in uterine epithelial thickness at 0.1 to 1 mg/kg, po administered daily measured after 6 week by immunohistochemical analysis. In kind it is functional, organism-based.
Series [10] deals with Rattus norvegicus. The experiment in a line: Metabolic stability in rat assessed as 2-Methoxy-5R-(-)-[4-(2-piperidin-1-ylethoxy)-phenyl]-11,12-dihydro-5H-6,13-dioxabenzo[3,4]cyclohepta[1,2-a]-naphthalen-8-ol Tmax at 10 mg/kg, po administered as single dose by LC-MS/MS analysis. In kind it is ADME, organism-based. More on the design: dose 10 mg/kg, route oral. The note with it: in vivo. In a few lines:
as §1

A short description of series [11]: AUC in rat at 10 mg/kg, po administered as single dose by LC-MS/MS analysis. It is filed as ADME, organism-based. More on the design: dose 10 mg/kg, route oral. The note with it: plasma. In a few lines: as §1
The nature of series [12]: Cmax in rats after 10 mg/kg oral dose. More on the design: dose 10 mg/kg, route oral. The note with it: rat, in vivo. It is filed as ADME, organism-based. In a few lines:
as §1

Series [13] is described as follows: Tmax in rat at 10 mg/kg, po administered as single dose by LC-MS/MS analysis. More on the design: dose 10 mg/kg, route oral. The note with it: in vivo. In kind it is ADME, organism-based. The method in brief:
as §1

Series [14] can be described thus: Half life in rat at 10 mg/kg, po administered as single dose by LC-MS/MS analysis. In kind it is ADME, organism-based. More on the design: dose 10 mg/kg, route oral. The settings on record: in vivo. The method in brief: as §1
Series [15] in a line: Oral bioavailability in rat at 10 mg/kg administered as single dose by LC-MS/MS analysis. In kind it is ADME, organism-based. The settings on record: in vivo. In a few lines: as §1
For series [16], the target named is T1, Estrogen receptor. The experiment in a line: Antagonist activity at estrogen receptor in human Ishikawa cells assessed as 17-beta-estradiol-induced alkaline phosphatase activity after 3 days by chemiluminescence assay. In kind it is functional, cell-based.
Series [17] has as its system Rattus norvegicus. The series can be described thus: Decrease in plasma cholesterol level in po dosed ovariectomized rat osteopenia model administered daily measured after 2 weeks. In kind it is functional, organism-based.
Series [18] relates to Rattus norvegicus. The experiment in a line: Metabolite Cmax in rats after 2 mg/kg JNJ-1968990 intravenous dose. The note with it: in vivo. More on the design: dose 2 mg/kg, route intravenous. In kind it is ADME, organism-based. The method in brief:
as §1

Series [19] has as its system Rattus norvegicus. The series can be described thus: Metabolite Cmax in rats after 10 mg/kg JNJ-26529126 oral dose. It is filed as ADME, organism-based. More on the design: dose 10 mg/kg, route oral. The settings on record: in vivo. The method in brief:
as §1

In series [20] the test system is Rattus norvegicus. The experiment in a line: Metabolic stability in rat assessed as (R)-5-[4-(2-Dimethylamino-ethoxy)-phenyl]-11,12-dihydro-5H-6,13-dioxa-benzo[3,4]cyclohepta[1,2-a]naphthalene-2,8-diol Tmax at 2 mg/kg, iv administered as single dose by LC-MS/MS analysis. It is filed as ADME, organism-based. More on the design: dose 2 mg/kg, route intravenous. The note with it: in vivo. The method in brief:
as §1

Series [21] deals with Rattus norvegicus. The experiment in a line: Metabolite Cmax in rats after 10 mg/kg JNJ-26529152 oral dose. In kind it is ADME, organism-based. The note with it: in vivo. More on the design: dose 10 mg/kg, route oral. In a few lines: as §1
Series [22] concerns Rattus norvegicus. The series can be described thus: Decrease in bone resorption in ovariectomized rat assessed as decrease in urine deoxypyridinoline level at 0.1 mg/kg, po administered daily measured after 2 weeks. More on the design: dose 0.1 mg/kg. In kind it is functional, organism-based. In a few lines: as §2
Series [23] has as its system Rattus norvegicus. The experiment in a line: Metabolic stability in rat assessed as (R)-5-[4-(2-Dimethylamino-ethoxy)-phenyl]-11,12-dihydro-5H-6,13-dioxa-benzo[3,4]cyclohepta[1,2-a]naphthalene-2,8-diol Tmax at 10 mg/kg, po administered as single dose by LC-MS/MS analysis. It is filed as ADME, organism-based. More on the design: dose 10 mg/kg, route oral. The settings on record: in vivo. In a few lines: as §1

Activity calls are given as the source filed them.

The IC50 is the concentration that inhibits the measured activity by half. One may read the inhibition in vivo as the relative decrease from the control value, in per cent. As usually defined, the Tmax is the time at which the peak concentration occurs. By AUC is commonly meant the area under the concentration-time curve, a measure of exposure. Read a low AUC as low exposure. The term Cmax denotes the highest concentration seen after dosing. A word on the half-life: it is the time needed for the level to fall by half in the phase considered. A higher half-life goes with slow loss. By bioavailability is commonly meant dose-corrected exposure relative to a reference, in per cent. Lower therefore signals poor availability.

Chain of Estrogen receptor beta (Q92731 whole entry): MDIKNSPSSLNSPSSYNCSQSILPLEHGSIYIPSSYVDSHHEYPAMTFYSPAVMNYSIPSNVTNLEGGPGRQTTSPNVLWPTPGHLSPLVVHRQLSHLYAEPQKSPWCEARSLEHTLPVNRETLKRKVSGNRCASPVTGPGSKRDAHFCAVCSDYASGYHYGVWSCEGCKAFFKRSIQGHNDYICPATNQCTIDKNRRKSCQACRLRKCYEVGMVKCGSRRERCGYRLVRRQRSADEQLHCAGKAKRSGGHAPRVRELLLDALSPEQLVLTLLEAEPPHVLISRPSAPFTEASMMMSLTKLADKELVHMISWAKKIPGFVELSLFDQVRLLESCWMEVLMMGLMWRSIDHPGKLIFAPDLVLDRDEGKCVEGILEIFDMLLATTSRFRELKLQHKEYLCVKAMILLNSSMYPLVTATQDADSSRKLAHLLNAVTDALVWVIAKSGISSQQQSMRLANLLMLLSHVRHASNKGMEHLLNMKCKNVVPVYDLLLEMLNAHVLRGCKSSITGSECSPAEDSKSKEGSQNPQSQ

Turning to `COc1ccc2c(c1)OCCC1=C2[C@@H](c2ccc(OCCN3CCCCC3)cc2)Oc2cc(O)ccc21`, the result with Rattus norvegicus [1] and in the series on Rattus norvegicus [4] was inactive. Further, the IC50 on Estrogen receptor [2] turned out to be 5.8 nM; at Estrogen receptor beta, 99 nM; on Estrogen receptor [16] it was 76 nM. In addition, the inhibition in vivo at 1 mg/kg in the series filed under Rattus norvegicus [3] was 130%. The Cmax_metabolite in the series on Rattus norvegicus [5] came out at 91.4 ng/mL; with Rattus norvegicus [18] it was 15.2 ng/mL. In addition, the results for the Tmax (in the series on Rattus norvegicus [6]; in the series with Rattus norvegicus [10]; in [13]) were 8 h, 8 h and 6 h, respectively. Also, the outcome in the series with Rattus norvegicus [7], in the series with Rattus norvegicus [8], in the series with Rattus norvegicus [9] and with Rattus norvegicus [17] was Active. The same molecule returned an AUC in [11] of 6730 ng·h/mL. Moreover, the peak level in [12] (Cmax) was 228 ng/mL. In series [14], this molecule showed a half-life of 18.6 h. This molecule registered a bioavailability in series [15] of 61%.
As for `Oc1ccc2c(c1)O[C@H](c1ccc(OCCN3CCCCC3)cc1)C1=C2CCOc2cc(O)ccc21`, the result in the series on Rattus norvegicus [1] was inactive. Moreover, the results for the IC50 at Estrogen receptor [2], at Estrogen receptor beta and on Estrogen receptor [16] were 1.1 nM, 21 nM and 0.2 nM, respectively. Also, the inhibition in vivo at 1 mg/kg in the series listed under Rattus norvegicus [3] came to 135%. Moreover, the Cmax_metabolite with Rattus norvegicus [5] is 3.9 ng/mL; in the series with Rattus norvegicus [19], 14 ng/mL; in the series with Rattus norvegicus [21], 12 ng/mL; in the series on Rattus norvegicus [18], 1.6 ng/mL. In series [11], this molecule returned an exposure (AUC) of 1010 ng·h/mL. Moreover, the figures for the Tmax (in the series with Rattus norvegicus [20]; in series [13]; in the series with Rattus norvegicus [23]) were 8 h, 5 h and 6 h, respectively. The molecule further displayed a Cmax in series [12] of 91 ng/mL. The molecule also showed a half-life in series [14] of 4.8 h. In addition, in series [15], the bioavailability amounted to 11%. Moreover, the result in the series on Rattus norvegicus [22] was Active.

For the origin of these results see ChEMBL document CHEMBL1153760, “Identification and structure-activity relationships of chromene-derived selective estrogen receptor modulators for treatment of postmenopausal symptoms” (J Med Chem, 2009).
